In the library only some 2.3% were active in any assay of this set; here they are far more common.
OXTR potentiator – human OXTR potentiators, primary screen, fluorescence, CHO-OTR cells, Fluo-8 calcium. activation, % at 3 µM. 320,000 compounds, 0.061% hits. Oxytocin receptor (Homo sapiens), P30559. Fluo-8 calcium fluorescence, potentiator mode; 0% = oxytocin EC15, 100% = EC100. AID 2445, 2010;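 active = activation above that plate's cutoff, the mean activation of tested compounds plus 3 SD, cut at about 6.6% in these data, passing the limit was not always enough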;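 note: 100% uses oxytocin at 75 nM as the full agonist control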
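System: human OTR in CHO cells / Also added: sub-maximal oxytocin, roughly EC15 / Control set: EC15 oxytocin low, 75 nM oxytocin high / Schedule: 6 min compound pre-incubation at room temperature, 100 s kinetic read / Compound: single-point 3.0 µM / Replication: singlicate / Technique: Fluo-8 calcium dye fluorescence / Read-out basis: % activation of max/min ratio relative to oxytocin controls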
V1aR counter – agonists of human V1a receptor, primary screen, counter-screen for OXTR agonist project, fluorescence, CHO-V1R cells | activation, % at 3 µM | 320,000 compounds, 0.25% hits | Fluo-8 calcium fluorescence, agonist mode; 0% DMSO, 100% 3 nM vasopressin | Vasopressin V1a receptor (Homo sapiens), P37288;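 active = activation above the mean activation of all tested compounds plus 3 SD, per screening run, cut at about 20% in these data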;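 note: signal is peak over basal fluorescence ratio across a 100 second FLIPR read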
Target sequence (P37288 whole entry, looked up): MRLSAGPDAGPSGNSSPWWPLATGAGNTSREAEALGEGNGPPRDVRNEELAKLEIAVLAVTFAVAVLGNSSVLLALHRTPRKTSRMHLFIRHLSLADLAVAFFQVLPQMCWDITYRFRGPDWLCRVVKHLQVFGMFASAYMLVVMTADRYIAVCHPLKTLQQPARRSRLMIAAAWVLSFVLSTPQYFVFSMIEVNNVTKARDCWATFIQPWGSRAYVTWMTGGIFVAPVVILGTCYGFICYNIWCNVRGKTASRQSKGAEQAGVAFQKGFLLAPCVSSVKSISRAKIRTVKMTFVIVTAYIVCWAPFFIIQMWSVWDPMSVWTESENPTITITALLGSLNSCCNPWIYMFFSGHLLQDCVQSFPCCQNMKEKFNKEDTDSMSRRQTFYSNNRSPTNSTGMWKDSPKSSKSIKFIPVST
TAAR1 antagonist – human TAAR1 antagonists, primary screen, Fluo-8 calcium fluorescence, CHO RD-HGA16 cells; Trace amine-associated receptor 1 (Homo sapiens), Q96RJ0; antagonist; inhibition, % at 3 µM; 360,000 compounds, 1.5% hits; AID 624466, 2012;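 active = inhibition above a per-plate cutoff, the mean inhibition of test compounds on that plate plus 3 SD, cut at about 49% in these data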;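 note: 0% = DMSO plus EC80 beta-PEA response and 100% = DMSO alone without agonist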
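Test system: CHO RD-HGA16 cells bearing hTAAR1 | Reagent: β-PEA, EC80 | Compound dosing: 3 µM, single point | Schedule: Dye loading 75 min at 37 °C, then 30 min room temperature | Signal: Calcium fluorescence with Fluo-8 | Evaluation: Percent inhibition of PEA-evoked calcium signal, max/basal emission ratio | Control set: DMSO-only wells and EC80 β-PEA-stimulated wells | Repeats: Singlicate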
OXTR ag – human OXTR agonists, primary screen, fluorescence, CHO-OTR cells, Fluo-8 calcium; AID 2435, 2010; Fluo-8 calcium fluorescence; normalized: DMSO 0%, oxytocin 100%; activation, % at 3 µM; 320,000 compounds, 0.32% hits; Oxytocin receptor (Homo sapiens), P30559;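 active = activation above the mean of all tested compounds plus 3 SD, cutoff set per screening run, cut at about 20% in these data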;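 note: peak over basal fluorescence ratio from a 100 s FLIPR kinetic read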
TAAR1 ag – human TAAR1 agonists, primary screen, Fluo-8 calcium fluorescence, CHO RD-HGA16 cells. vehicle wells 0%, saturating PEA agonist 100%. activation, % at 3 µM. 360,000 compounds, 0.99% hits. Trace amine-associated receptor 1 (Homo sapiens), Q96RJ0;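 active = activation above the mean activation of all test compounds in the run plus 3 SD, cut at about 38% in these data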
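test system = CHO RD-HGA16 cells carrying human TAAR1 plus Gα16 | schedule = 17-24 h seeding, 75 min 37 °C dye, 30 min RT | compound dosing = 3 µM single concentration | control set = DMSO and PEA EC100 | replicates = n 1 | signal = Fluo-8 fluorescence, 5 s baseline then 140 s kinetic read | measure = percent activation vs PEA EC100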
TAAR1 ag confirm – human TAAR1 agonists, retest of hits, confirmation, Fluo-8 calcium fluorescence, CHO RD-HGA16 cells | activation, % at 3 µM | shares compounds with TAAR1 ag | 2,400 compounds, 82% hits | scaled: DMSO 0%, maximal phenethylamine 100%;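 active = activation above a cutoff set at the run's mean compound activation plus 3 SD, cut at about 39% in these data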
Ga16 ag counter – nonselective calcium mobilization agonists, CHO-Ga16 cells, counter-screen for hTAAR1 agonist project, cell-based, fluorescence, CHO-Ga16 parental line | shares compounds with TAAR1 ag | Fluo-8 calcium fluorescence; normalized to maximal ATP response, DMSO zero | activation, % at 3 µM | 2,400 compounds, 50% hits;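 active = activation above the run cutoff, the mean activation over all tested wells plus 3 SD, cut at about 12% in these data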;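 note: 0% = DMSO wells and 100% = maximal ATP response on the peak over basal ratio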
TAAR1 desensitize – TAAR1 desensitization by agonist hits, confirmation, counter-screen for TAAR1 agonist project, cell-based, fluorescence, tachyphylaxis | shares compounds with TAAR1 ag | CHO RD-HGA16 hTAAR1, Fluo-8 calcium, beta-PEA response inhibition | inhibition, % at 3 µM | 2,400 compounds, 46% hits;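 active = inhibition above the run cutoff, the mean inhibition of all test compounds plus 3 SD, cut at about 49% in these data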;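 note: beta-PEA stimulus applied at its EC80; loss of beta-PEA calcium signal after compound pretreatment read as receptor desensitization; 0% = DMSO with beta-PEA at EC80 and 100% = DMSO alone without agonist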
Ga16 nonsel ant – inhibition of ATP-evoked calcium response in CHO-Ga16 cells, counter-screen for TAAR1 agonist project, cell-based, fluorescence; shares compounds with TAAR1 ag; CHO-Ga16 ATP-induced calcium, Fluo-8 fluorescence; inhibition, % at 3 µM; 2,400 compounds, 39% hits;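 active = inhibition above the plate's mean compound inhibition plus 3 SD, computed per plate, cut at about 22% in these data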;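 note: 0% = EC80 ATP with DMSO and 100% = DMSO wells without ATP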
* hit, by the source's call; . = not tested or not shown; ! = not active in a repeat.

SMILES	OXTR potentiator	V1aR counter	TAAR1 antagonist	OXTR ag	TAAR1 ag	TAAR1 ag confirm	Ga16 ag counter	TAAR1 desensitize	Ga16 nonsel ant
Cn1cccc1CNCCc1ccccc1F	-2	1	67*	0	63*	102*	-1	82*	5
O=C(O)COc1ccc(Cl)cc1Cl	-4	0	-8	0	1	.	.	.	.
CN(CCc1ccccc1)Cc1c[nH]c2ccccc12	-5	2	84*	1	93*	96*	2	77*	2
CC(Cc1ccccc1)N(C)CC1C(=O)C2CCC1C2 (configuration not stated)	.	.	13	.	56*	51*	0	4	8
O=c1c2ccccc2nc(-c2cccs2)n1-c1ccccc1	-2	-1	-18	-2	7	.	.	.	.
O=C(NCCN1CCC2(CC1)C(=O)NCN2c1ccccc1)c1ccc(Cl)c(Cl)c1	.	.	106*	.	113*	124*	95*	107*	103*
O=C(Nc1ccc(Cl)cc1)Nc1nccs1	-25	7	33	9	50*	56*	8	34	22*
Cc1nc2ccc(Cl)cc2c(=O)n1-c1ccc([N+](=O)[O-])cc1	-4	-1	11	0	2	.	.	.	.
CC1CN=C(NC(C)c2ccccc2)S1 (configuration not stated)	-1	0	-6	-1	5	.	.	.	.
O=C(CCCN1CCC2(CC1)C(=O)NCN2c1ccccc1)c1ccc(F)cc1	-12	28*	106*	41*	154*	131*	116*	107*	103*
Cc1cccc(CCNCc2cc3ccc(C)cc3[nH]c2=O)c1	-5	1	70*	-1	83*	100*	5	93*	-1
CC(N)Cc1ccc(O)cc1 (configuration not stated)	.	.	54*!	.	96*	94*	3	84*	5
O=C(O)COc1cc(Cl)c(Cl)cc1Cl	.	.	6	.	1	.	.	.	.
CCN(CC)Cc1c[nH]c2ccccc12	-5	1	10	1	9	.	.	.	.
CCCCCCCSc1cc(OC)c(CCNC)cc1OC	-12	5	35	6	67*	52*	21*	44	24*
C#CCN(C)C(C)Cc1ccccc1 (configuration not stated)	-2	1	-10	0	4	.	.	.	.
CC(NC1=NCCS1)c1ccccc1 (configuration not stated)	1	1	.	1	.	.	0	.	0
COc1ccc(CNCCc2c[nH]c3ccccc23)c(OC)c1C	-15	14	3	11	28	.	.	.	.
C[CH2][Hg][S]c1ccccc1C(=O)O	12*	7	96*	4	120*	44*	59*	73*	84*
CC1=C2C3OC(=O)C(C)C3CC[C@@]2(C)C=CC1=O (some centres not stated)	1	0	-3	0	2	.	.	.	.
CN(c1ccccc1)P(=O)(N1CC1)N1CC1	.	.	-6	.	1	.	.	.	.
Cc1cc(C)cc(N2C(=O)NC(=O)/C(=C\c3cccn3-c3ccc(Cl)cc3)C2=O)c1	-9	0	32	0	51*	37	12*	36	20
N#Cc1ccc(CN2Cc3ccccc3-n3nncc3C2)cc1	.	.	-11	.	7	.	.	.	.
COc1cc(C(O)CN)ccc1O (configuration not stated)	-7	1	-8	0	21	.	.	.	.
COc1cc(O)cc2c1C(=O)OC(C)CCCC(=O)CCC/C=C\2 (configuration not stated)	-8	1	10	1	55*	30	26*	35	23*
SMILES	OXTR potentiator	V1aR counter	TAAR1 antagonist	OXTR ag	TAAR1 ag	TAAR1 ag confirm	Ga16 ag counter	TAAR1 desensitize	Ga16 nonsel ant
CCCCn1nnnc1C(C1CC1)N1CCC2(CC1)C(=O)NCN2c1ccccc1 (configuration not stated)	.	.	-12	.	1	.	.	.	.
CCCCCn1c(=O)c(C(=O)Nc2ncccc2C)c(O)c2ccccc21	-26	39*	11	54*	54*	54*	86*	35	44*
CN1C[C@H](CO)C=C2c3cccc4[nH]cc(c34)C[C@H]21	-5	2	64*	1	64*	92*	3	85*	7
CCC1(C)OC(c2ccccc2)=C/C(=C/C=C2C(=O)NC(=O)NC2=O)O1 (configuration not stated)	.	.	68*	.	70*	20	24*	26	42*
S=C(NCCc1ccccc1)N1Cc2ccc(Br)cc2-n2nncc2C1	.	.	34	.	60*	38*	3	22	19
Cc1ccccc1-c1ccc2n1Cc1cnnn1-c1ccccc1-2	.	.	19	.	-1	.	.	.	.
COC(=O)C1=C(c2ccc(-c3ccccc3)c(F)c2)C[C@@H]2CC[C@H]1N2C(=O)NC1CCCCC1	-4	0	-3	0	8	.	.	.	.
COc1cccc(C(c2nnnn2-c2c(C)cccc2C)N2CCC(n3c(=O)[nH]c4ccccc43)CC2)c1OC (configuration not stated)	.	.	31	.	1	.	.	.	.
Cc1ncoc1C(=O)NCC1=C(c2ccc(S(C)(=O)=O)cc2)C[C@@H]2CC[C@H]1N2Cc1ccco1	.	.	-23	.	1	.	.	.	.
C[C@]12CC[C@@H](O)CC1=CCC1C2CC[C@@]2(C)C1CC[C@@H]2O (some centres not stated)	.	.	4	.	2	.	.	.	.
Cc1ccc2nc(-c3ccc(CN4CCC(n5c(=O)[nH]c6ccccc65)CC4)cc3)c(-c3ccccc3)nc2c1	.	.	42	.	0	.	.	.	.
CS(=O)(=O)c1ccc(C2=C(CNC(=O)c3nccs3)[C@H]3CC[C@@H](C2)N3CCOc2ccccc2)cc1	.	.	0	.	1	.	.	.	.
Cc1cccc(N2C(=O)NC(=O)/C(=C\c3cnc(-c4ccccc4)nc3)C2=O)c1	-5	-1	-2	-1	3	.	.	.	.
O=C(NCCN1CCC2(CC1)C(=O)NCN2c1ccccc1)C(c1ccccc1)c1ccccc1	.	.	93*	.	58*	33	24*	76*	62*
